Test results published in ChEMBL document CHEMBL1821722, “Design, synthesis and biological evaluation of novel desmuramyldipeptide analogs” (Eur J Med Chem, 2011).
Active and inactive are the calls of the source. No cut-off for these calls is given here.

Key:
[1] = test system: THP-1; assay: Cytotoxicity against human THP1 cells assessed as LDH release at 20.2 uM; type: cell-based; settings: thp-1, 20.2 µM
How it was run: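 LDH leakage into the medium used as the cytotoxicity read-out, taken at the highest concentration tested.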

[2] = test system: THP-1; assay: Immunomodulatory effect in human THP1 cells assessed as increase in LPS-induced TNF-alpha release at 20.2 uM after 24 hrs by sandwich ELISA relative to LPS; type: functional
How it was run: (§1)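 THP-1 cells at 10⁶ cells/ml in RPMI 1640 with 10% heat-inactivated FCS. Co-incubated 24 h with compound (0.2–200 µM) plus E. coli 0127:B8 LPS 1 ng/ml, DMSO vehicle ≤0.2% final. TNF-α in supernatant expressed as % of LPS-induced release, mean ± SD of 6 samples.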

[3] = test system: PBMC; assay: Immunomodulatory effect in human PBMC cells assessed as increase in LPS-induced TNF-alpha release at 20.2 uM after 24 hrs by sandwich ELISA; type: functional, cell-based
[4] = test system: THP-1; assay: Immunomodulatory effect in human THP1 cells assessed as increase in LPS-induced TNF-alpha release at 0.2 uM after 24 hrs by sandwich ELISA relative to LPS; type: functional; how it was run: as §1
[5] = test system: THP-1; assay: Immunomodulatory effect in human THP1 cells assessed as increase in LPS-induced TNF-alpha release after 24 hrs by sandwich ELISA relative to LPS; type: functional, cell-based; how it was run: as §1
[6] = test system: PBMC; assay: Cytotoxicity against human PBMC assessed as LDH release at 20.2 uM; type: cell-based
[7] = test system: THP-1; assay: Toxicity in human THP1 cells assessed TNF-alpha release at 20.2 uM after 3 to 24 hrs by sandwich ELISA; type: cell-based; settings: thp-1, 20.2 µM
How it was run: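 Time course in THP-1 cells, with release sampled at 3, 8 and 24 h. Cells co-incubated with test agent and 1 ng/ml LPS. Co-incubation was compared with preincubation.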

[8] = test system: THP-1; assay: Immunomodulatory effect in human THP1 cells assessed as increase in LPS-induced TNF-alpha release at 2 uM after 24 hrs by sandwich ELISA relative to LPS; type: functional; how it was run: as §1
[9] = test system: THP-1; assay: Toxicity in human THP1 cells assessed TNF-alpha release at 20.2 uM after 24 hrs by sandwich ELISA; type: cell-based; settings: thp-1, 24 h
How it was run: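 THP-1 in supplemented RPMI 1640 co-incubated 24 h with 20.2 µM compound and 1 ng/ml LPS, DMSO ≤0.2%. TNF-α release expressed as % of the LPS-only response, mean ± SD of 6 samples, Mann-Whitney U test.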

[10] = test system: THP-1; assay: Immunomodulatory effect in human THP1 cells assessed as increase in LPS-induced TNF-alpha release at 200 uM after 24 hrs by sandwich ELISA relative to LPS; type: functional; how it was run: as §1

CC(=O)N[C@H]1C(O)O[C@H](CO)[C@@H](O)[C@@H]1O[C@H](C)C(=O)N[C@@H](C)C(=O)N[C@H](CCC(=O)O)C(N)=O (stereo not given in full) [MURAMYL DIPEPTIDE]
Activity [1]: Non-toxic | Activity [2]: 187.4% | Activity [3]: Active | Activity [4]: 108% | Activity [5]: Dose-dependent effect | Activity [6]: Non-toxic | Activity [7]: Non-toxic | Activity [8]: 171.8% | Activity [9]: Non-toxic | Activity [10]: 306.8%
